Source: ChEMBL document CHEMBL4011617, “Ugi Reaction-Derived α-Acyl Aminocarboxamides Bind to Phosphatidylinositol 3-Kinase-Related Kinases, Inhibit HSF1-Dependent Heat Shock Response, and Induce Apoptosis in Multiple Myeloma Cells” (J Med Chem, 2017)
Active and inactive are the calls of the source. The calls are words filed in the database; no cut-off is given here.

How the values were obtained:
[1] = target: Serine/threonine-protein kinase ATR (Homo sapiens) (UniProt Q13535); test: Binding affinity to ATR protein in human INA-6 cells after 3 hrs by nanoLC-MS/MS method; format: cell-based
Chain of Serine/threonine-protein kinase ATR (Homo sapiens) (Q13535 whole entry, looked up): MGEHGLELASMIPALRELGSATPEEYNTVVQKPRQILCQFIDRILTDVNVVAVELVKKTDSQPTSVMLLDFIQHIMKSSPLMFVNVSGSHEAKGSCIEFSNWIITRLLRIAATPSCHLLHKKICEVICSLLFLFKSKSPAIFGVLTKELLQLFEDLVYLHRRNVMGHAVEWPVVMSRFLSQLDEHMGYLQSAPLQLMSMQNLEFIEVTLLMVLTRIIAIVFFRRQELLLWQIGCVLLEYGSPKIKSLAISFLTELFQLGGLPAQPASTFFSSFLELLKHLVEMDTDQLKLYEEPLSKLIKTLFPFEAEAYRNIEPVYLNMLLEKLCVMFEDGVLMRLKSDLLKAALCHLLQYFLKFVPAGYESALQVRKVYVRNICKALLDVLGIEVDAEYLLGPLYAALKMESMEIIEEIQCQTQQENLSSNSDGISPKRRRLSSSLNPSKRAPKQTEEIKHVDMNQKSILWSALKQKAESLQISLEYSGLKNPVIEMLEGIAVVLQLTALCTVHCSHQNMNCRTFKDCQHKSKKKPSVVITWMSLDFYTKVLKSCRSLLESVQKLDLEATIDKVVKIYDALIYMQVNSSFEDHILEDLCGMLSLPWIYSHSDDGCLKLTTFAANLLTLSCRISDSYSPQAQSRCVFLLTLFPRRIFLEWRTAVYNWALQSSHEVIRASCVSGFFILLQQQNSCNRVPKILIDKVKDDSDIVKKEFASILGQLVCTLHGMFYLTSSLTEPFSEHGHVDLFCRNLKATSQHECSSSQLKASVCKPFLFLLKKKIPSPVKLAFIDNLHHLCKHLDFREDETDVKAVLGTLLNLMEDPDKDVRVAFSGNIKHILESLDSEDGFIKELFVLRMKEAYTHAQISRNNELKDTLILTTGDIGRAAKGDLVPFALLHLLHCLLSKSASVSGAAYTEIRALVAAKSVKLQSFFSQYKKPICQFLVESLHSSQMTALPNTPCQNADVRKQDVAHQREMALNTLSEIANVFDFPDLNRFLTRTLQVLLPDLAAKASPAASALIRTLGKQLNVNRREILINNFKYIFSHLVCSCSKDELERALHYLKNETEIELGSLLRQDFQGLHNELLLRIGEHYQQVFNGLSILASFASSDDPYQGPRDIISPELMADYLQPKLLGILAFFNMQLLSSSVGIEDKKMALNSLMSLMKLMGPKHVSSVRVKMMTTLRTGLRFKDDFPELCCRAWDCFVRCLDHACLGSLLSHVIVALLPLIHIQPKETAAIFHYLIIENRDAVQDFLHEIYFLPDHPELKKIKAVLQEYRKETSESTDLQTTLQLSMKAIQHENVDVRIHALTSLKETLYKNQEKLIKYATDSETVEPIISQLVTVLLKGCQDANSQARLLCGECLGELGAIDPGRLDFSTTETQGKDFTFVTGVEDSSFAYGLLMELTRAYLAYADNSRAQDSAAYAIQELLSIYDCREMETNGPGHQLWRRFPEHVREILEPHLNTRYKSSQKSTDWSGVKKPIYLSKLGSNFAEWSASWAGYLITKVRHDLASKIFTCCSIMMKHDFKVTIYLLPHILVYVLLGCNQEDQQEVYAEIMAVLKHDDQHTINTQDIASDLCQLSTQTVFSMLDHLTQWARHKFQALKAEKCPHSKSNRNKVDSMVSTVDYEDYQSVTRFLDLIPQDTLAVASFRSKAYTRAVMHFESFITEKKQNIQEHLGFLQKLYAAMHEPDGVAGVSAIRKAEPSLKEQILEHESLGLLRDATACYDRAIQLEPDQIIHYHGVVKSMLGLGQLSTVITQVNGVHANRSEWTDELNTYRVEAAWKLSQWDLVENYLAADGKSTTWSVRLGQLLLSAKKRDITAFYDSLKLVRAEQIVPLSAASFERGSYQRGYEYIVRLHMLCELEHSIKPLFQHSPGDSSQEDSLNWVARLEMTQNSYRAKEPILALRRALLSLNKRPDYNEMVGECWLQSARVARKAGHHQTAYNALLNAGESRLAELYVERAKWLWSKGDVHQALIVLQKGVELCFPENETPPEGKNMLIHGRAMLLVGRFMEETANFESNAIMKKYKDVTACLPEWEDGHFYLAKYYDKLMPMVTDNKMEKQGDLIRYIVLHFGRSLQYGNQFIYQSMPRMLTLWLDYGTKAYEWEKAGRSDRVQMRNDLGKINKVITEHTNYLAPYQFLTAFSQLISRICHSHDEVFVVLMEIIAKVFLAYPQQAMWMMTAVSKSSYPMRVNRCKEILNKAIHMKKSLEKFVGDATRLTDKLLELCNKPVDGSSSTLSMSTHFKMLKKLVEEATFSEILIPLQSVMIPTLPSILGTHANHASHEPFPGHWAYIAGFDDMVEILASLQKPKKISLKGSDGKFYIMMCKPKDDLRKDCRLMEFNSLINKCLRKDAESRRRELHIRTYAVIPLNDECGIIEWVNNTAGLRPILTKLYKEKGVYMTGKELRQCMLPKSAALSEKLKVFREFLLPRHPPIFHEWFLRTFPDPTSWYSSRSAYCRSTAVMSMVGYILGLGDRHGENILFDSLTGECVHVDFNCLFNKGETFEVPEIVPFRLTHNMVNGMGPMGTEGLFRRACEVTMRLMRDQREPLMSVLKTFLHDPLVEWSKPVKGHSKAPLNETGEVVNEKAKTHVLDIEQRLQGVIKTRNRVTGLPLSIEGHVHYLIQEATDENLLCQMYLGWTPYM
In short: (§1)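 The biotinylated inhibitor was loaded on streptavidin beads, with empty beads as the control. Eluates were trypsin-digested and run by nanoLC-MS/MS. Inhibitor/control ratios came from label-free quantification, taken as medians of five biological replicates. Enrichment was called at Benjamini-Hochberg-adjusted limma p < 0.02.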

[2] = target: MICOS complex subunit MIC60 (Homo sapiens) (UniProt Q16891); test: Binding affinity to MICOS complex subunit MIC60 in human INA-6 cells after 3 hrs by nanoLC-MS/MS method; format: cell-based; in short: as §1
[3] = target: CCR4-NOT transcription complex subunit 10 (Homo sapiens) (UniProt Q9H9A5); test: Binding affinity to CCR4-NOT transcription complex subunit 10 in human INA-6 cells after 3 hrs by nanoLC-MS/MS method; format: cell-based; in short: as §1
[4] = test system: INA-6; test: Inhibition of heat shock response in human INA-6 cells assessed as reduction in HSF-1 mediated upregulation of the heat shock protein HSP27 at 50 uM preincubated for 4 hrs followed by HSP90 inhibitor and HSR inducer NVP-AUY922 addition measured after 4 hrs by Western blot method; format: functional, cell-based
In short: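 INA-6 myeloma cells pretreated with test compound for 4 h, then co-treated with the HSP90 inhibitor/HSR inducer NVP-AUY922 for a further 4 h. Cells harvested; HSP72, HSP27, HSF1 or phospho-HSF1 probed by Western blot with β-actin as loading control. DMSO-only cells were the negative control; NVP-AUY922-only cells were the positive control.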

[5] = target: Serine/threonine-protein phosphatase 6 regulatory ankyrin repeat subunit A (Homo sapiens) (UniProt O15084); test: Binding affinity to serine/threonine-protein phosphatase 6 regulatory ankyrin repeat subunit A in human INA-6 cells after 3 hrs by nanoLC-MS/MS method; format: cell-based; in short: as §1
[6] = target: Survival of motor neuron-related-splicing factor 30 (Homo sapiens) (UniProt O75940); test: Binding affinity to survival of motor neuron-related-splicing factor 30 in human INA-6 cells after 3 hrs by nanoLC-MS/MS method; format: cell-based; in short: as §1
[7] = target: Serine/threonine-protein phosphatase 6 regulatory subunit 1 (Homo sapiens) (UniProt Q9UPN7); test: Binding affinity to PP6R1 protein in human INA-6 cells after 3 hrs by nanoLC-MS/MS method; format: cell-based; in short: as §1
[8] = target: Serine-protein kinase ATM (Homo sapiens) (UniProt Q13315); test: Binding affinity to ATM protein in human INA-6 cells after 3 hrs by nanoLC-MS/MS method; format: cell-based; in short: as §1
[9] = target: MICOS complex subunit MIC19 (Homo sapiens) (UniProt Q9NX63); test: Binding affinity to MICOS complex subunit MIC19 in human INA-6 cells after 3 hrs by nanoLC-MS/MS method; format: cell-based; in short: as §1
Chain of MICOS complex subunit MIC19 (Homo sapiens) (Q9NX63 whole entry, one chain of several): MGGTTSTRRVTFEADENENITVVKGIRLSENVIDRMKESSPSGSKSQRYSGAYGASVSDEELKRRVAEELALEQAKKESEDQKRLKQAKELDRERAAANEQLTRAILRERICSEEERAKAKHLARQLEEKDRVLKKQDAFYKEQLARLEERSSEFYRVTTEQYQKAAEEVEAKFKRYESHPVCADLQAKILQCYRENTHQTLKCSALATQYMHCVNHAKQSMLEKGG

[10] = test system: INA-6; test: Inhibition of heat shock response in human INA-6 cells assessed as reduction in HSF-1 mediated upregulation of the heat shock protein HSP27 at 50 uM preincubated for 4 hrs followed by HSP90 inhibitor and HSR inducer NVP-AUY922 addition measured after 4 hrs by ELISA; format: functional, cell-based
[11] = target: Serine/threonine-protein phosphatase 6 regulatory ankyrin repeat subunit B (Homo sapiens) (UniProt Q8N8A2); test: Binding affinity to serine/threonine-protein phosphatase 6 regulatory ankyrin repeat subunit B in human INA-6 cells after 3 hrs by nanoLC-MS/MS method; format: cell-based; in short: as §1
Chain of Serine/threonine-protein phosphatase 6 regulatory ankyrin repeat subunit B (Homo sapiens) (Q8N8A2 whole entry): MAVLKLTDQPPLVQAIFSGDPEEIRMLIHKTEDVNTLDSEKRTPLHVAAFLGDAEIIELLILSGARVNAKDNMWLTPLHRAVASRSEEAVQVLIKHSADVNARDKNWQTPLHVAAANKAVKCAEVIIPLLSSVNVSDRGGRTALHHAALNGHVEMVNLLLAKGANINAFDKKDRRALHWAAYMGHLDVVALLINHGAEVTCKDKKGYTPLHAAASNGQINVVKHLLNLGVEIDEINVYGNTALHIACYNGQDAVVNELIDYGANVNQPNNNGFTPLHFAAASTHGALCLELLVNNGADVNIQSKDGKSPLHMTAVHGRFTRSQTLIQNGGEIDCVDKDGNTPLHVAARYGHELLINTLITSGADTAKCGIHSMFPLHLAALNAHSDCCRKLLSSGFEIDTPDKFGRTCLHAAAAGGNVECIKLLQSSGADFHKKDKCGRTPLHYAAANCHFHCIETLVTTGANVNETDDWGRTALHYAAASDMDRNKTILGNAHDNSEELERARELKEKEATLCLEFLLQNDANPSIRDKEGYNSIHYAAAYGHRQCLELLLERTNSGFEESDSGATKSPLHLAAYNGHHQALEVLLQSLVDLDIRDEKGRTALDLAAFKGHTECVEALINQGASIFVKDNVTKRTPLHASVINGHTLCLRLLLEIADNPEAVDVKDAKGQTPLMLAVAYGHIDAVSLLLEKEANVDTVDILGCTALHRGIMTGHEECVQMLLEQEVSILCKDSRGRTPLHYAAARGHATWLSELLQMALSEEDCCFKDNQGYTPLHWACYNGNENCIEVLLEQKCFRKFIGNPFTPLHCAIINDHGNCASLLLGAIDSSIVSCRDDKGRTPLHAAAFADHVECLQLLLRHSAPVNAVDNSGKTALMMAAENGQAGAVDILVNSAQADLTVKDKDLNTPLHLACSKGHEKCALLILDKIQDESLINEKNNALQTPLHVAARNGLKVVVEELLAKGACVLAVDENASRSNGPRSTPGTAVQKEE

[12] = target: Mitogen-activated protein kinase kinase kinase 6 (Homo sapiens) (UniProt O95382); test: Binding affinity to MAP3K6 in human INA-6 cells after 3 hrs by nanoLC-MS/MS method; format: cell-based; in short: as §1
[13] = target: Conserved oligomeric Golgi complex subunit 3 (Homo sapiens) (UniProt Q96JB2); test: Binding affinity to COG3 in human INA-6 cells after 3 hrs by nanoLC-MS/MS method; format: cell-based; in short: as §1
Chain of Conserved oligomeric Golgi complex subunit 3 (Homo sapiens) (Q96JB2 whole entry, one chain of several): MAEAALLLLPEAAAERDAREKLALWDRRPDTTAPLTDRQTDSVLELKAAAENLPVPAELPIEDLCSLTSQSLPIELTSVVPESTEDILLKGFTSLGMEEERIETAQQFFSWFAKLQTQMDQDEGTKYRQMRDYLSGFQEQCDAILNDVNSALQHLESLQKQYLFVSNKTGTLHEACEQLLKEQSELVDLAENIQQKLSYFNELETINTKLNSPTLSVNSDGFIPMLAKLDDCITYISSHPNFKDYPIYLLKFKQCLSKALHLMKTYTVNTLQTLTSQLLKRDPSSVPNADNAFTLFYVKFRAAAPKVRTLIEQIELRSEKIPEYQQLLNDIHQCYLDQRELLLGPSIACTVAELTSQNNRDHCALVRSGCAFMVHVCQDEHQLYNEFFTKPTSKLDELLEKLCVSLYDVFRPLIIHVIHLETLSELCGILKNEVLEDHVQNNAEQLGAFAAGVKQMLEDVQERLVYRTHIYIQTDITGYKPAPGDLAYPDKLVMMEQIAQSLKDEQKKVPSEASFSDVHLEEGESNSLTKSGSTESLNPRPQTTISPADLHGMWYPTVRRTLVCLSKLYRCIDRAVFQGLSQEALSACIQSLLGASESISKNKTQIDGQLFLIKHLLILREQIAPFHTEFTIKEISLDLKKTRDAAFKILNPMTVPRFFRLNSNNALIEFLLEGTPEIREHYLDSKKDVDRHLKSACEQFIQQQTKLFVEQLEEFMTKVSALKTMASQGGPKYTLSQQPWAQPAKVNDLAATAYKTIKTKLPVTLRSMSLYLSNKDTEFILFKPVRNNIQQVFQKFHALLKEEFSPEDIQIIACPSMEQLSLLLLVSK

[14] = target: Conserved oligomeric Golgi complex subunit 4 (Homo sapiens) (UniProt Q9H9E3); test: Binding affinity to COG4 in human INA-6 cells after 3 hrs by nanoLC-MS/MS method; format: cell-based; in short: as §1
[15] = target: CCR4-NOT transcription complex subunit 3 (Homo sapiens) (UniProt O75175); test: Binding affinity to CCR4-NOT transcription complex subunit 3 in human INA-6 cells after 3 hrs by nanoLC-MS/MS method; format: cell-based; in short: as §1
[16] = target: Peflin (Homo sapiens) (UniProt Q9UBV8); test: Binding affinity to PEF1 protein in human INA-6 cells after 3 hrs by nanoLC-MS/MS method; format: cell-based; in short: as §1
Chain of Peflin (Homo sapiens) (Q9UBV8 whole entry): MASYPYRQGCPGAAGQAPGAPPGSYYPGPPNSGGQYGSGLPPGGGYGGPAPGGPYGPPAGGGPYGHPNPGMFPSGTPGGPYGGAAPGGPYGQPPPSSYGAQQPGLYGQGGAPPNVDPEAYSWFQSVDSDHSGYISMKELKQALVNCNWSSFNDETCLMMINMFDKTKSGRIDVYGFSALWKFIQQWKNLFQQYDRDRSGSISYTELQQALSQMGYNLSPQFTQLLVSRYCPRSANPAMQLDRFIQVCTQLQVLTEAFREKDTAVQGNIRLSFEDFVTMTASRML

[17] = target: Serine-protein kinase ATM (Homo sapiens) (UniProt Q13315); test: Binding affinity to ATM protein in human INA-6 cells after 3 hrs by Western blot method; format: cell-based
In short: (§2)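 INA-6 lysate was incubated with compound-coupled streptavidin beads or with beads only as the control. Captured-protein eluates were Western blotted with specific antibodies against DNA-PK, ATM, ATR or mTOR. H2AX staining or Ponceau S served as loading controls.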

[18] = target: DNA-dependent protein kinase catalytic subunit (Homo sapiens) (UniProt P78527); test: Binding affinity to PRKDC protein in human INA-6 cells after 3 hrs by Western blot method; format: cell-based; in short: as §2
[19] = target: Serine/threonine-protein kinase ATR (Homo sapiens) (UniProt Q13535); test: Binding affinity to ATR protein in human INA-6 cells after 3 hrs by Western blot method; format: cell-based; in short: as §2
[20] = target: Serine/threonine-protein kinase mTOR (Homo sapiens) (UniProt P42345); test: Binding affinity to mTOR protein in human INA-6 cells after 3 hrs by Western blot method; format: cell-based; in short: as §2

Compound | Activity [1] | Activity [2] | Activity [3] | activity call (active/not active) for inhibition of HSP27 upregulation [4] | Activity [5] | Activity [6] | Activity [7] | Activity [8] | Activity [9] | heat shock response inhibition (active/not active) [10] | Activity [11] | Activity [12] | Activity [13] | Activity [14] | Activity [15] | Activity [16] | Activity [17] | Activity [18] | Activity [19] | Activity [20]
O=C(CCCC[C@@H]1SC[C@@H]2NC(=O)N[C@@H]21)NCCOCCOCCNCCOc1ccc(C(C(=O)NCc2ccccc2)N(C(=O)CCc2ccccc2)C2CC2)cc1 (mixture of isomers) | Active | Active | Active | inactive | Active | Active | Active | Active | Active | inactive | Active | Active | Active | Active | Active | Active |  |  |  | 
O=C(CCCC[C@@H]1SC[C@@H]2NC(=O)N[C@@H]21)NCCOCCOCCNCCOc1ccc(C(C(=O)NCc2ccccc2)N(C(=O)CCc2ccc(O)cc2)C2CC2)cc1 (mixture of isomers) | Active | Active | Active | inactive | Active | Active | Active | Active | Active | inactive | Active | Active | Active | Active | Active | Active | Active | Active | Active | Active
